# How the values were obtained:
# ASPC1 [1] = experiment: Cytotoxicity against human AsPC1 cells after 72 hrs by MTT assay; assay type: functional, cell-based; conditions: ASPC1, 72 h
# Procedure, shortened: (§1)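 Cells seeded at 3x10^5 cells/mL 24 h before assay (HEK293, AsPC-1 in DMEM; Jurkat, W1308 in RPMI-1640; 10% FCS, 2-ME). Tenfold dilutions from […] to 1 nM added; untreated cells as controls. 72 h incubation, MTT 250 µg/ml added for last 6 h, formazan dissolved in DMSO, OD read. IC50 from titration curves; inhibition index = 1 − OD(treated)/OD(control).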
# Jurkat [2] = experiment: Cytotoxicity against human Jurkat cells after 72 hrs by MTT assay; assay type: functional, cell-based; procedure, shortened: as §1
# [3] = Cytotoxicity against mouse W1308 cells after 72 hrs by MTT assay; assay type: functional, cell-based; conditions: W1308, 72 h; procedure, shortened: as §1
# HEK293 [4] = experiment: Cytotoxicity against HEK293 cells after 72 hrs by MTT assay; assay type: functional, cell-based; conditions: Homo sapiens, HEK293, 72 h; procedure, shortened: as §1
# Mus musculus [5] = experiment: Toxicity in C57BL/6 mouse assessed as interphase microtubule de-stabilizing activity by measuring influx of rhodamine in to spleen at 1 mg/kg, iv co-administered with rhodamine B by fluorimetry; assay type: organism-based; set-up: dose 1 mg/kg, route intravenous; conditions: in vivo
# Procedure, shortened: (§2)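 Intact mice, 6–8 wk, 3 per group; compound dissolved in DMSO at 20 mM, 4 µl diluted into 200 µl saline (1 mg/kg), mixed with 50 µl rhodamine B, single i.v. injection; controls DMSO plus rhodamine B. Killed 4 h later; organs cut, extracted in 0.3N acid in ethanol 2 h at 37 °C, centrifuged, supernatant fluorescence read with 540 nm filter.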
# [6] = Inhibition of lamb brain tubulin polymerization assessed as reduction in microtubule assembly by spectrophotometry; set-up: species or system Ovis aries
# Procedure, shortened: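 Tubulin purified from lamb brain by ammonium sulfate fractionation and ion-exchange chromatography. Assembly in 20 mM sodium phosphate, 1 mM EGTA, 10 mM MgCl2, 3.4 M glycerol, 1 mM GTP, pH 6.5, started by warming to 37 °C; turbidity followed at 350 nm over time. Inhibition plotted against ligand:tubulin molar ratio.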
# Mus musculus [7] = experiment: Toxicity in C57BL/6 mouse assessed as interphase microtubule de-stabilizing activity by measuring influx of rhodamine in to heart at 1 mg/kg, iv co-administered with rhodamine B by fluorimetry; assay type: organism-based; set-up: dose 1 mg/kg, route intravenous; conditions: in vivo; procedure, shortened: as §2
# [8] = Reduction in blood-brain barrier permeability in […]; assay type: ADME, tissue-based, C57BL/6, Endothelial cell; set-up: scale not given: the % may be the effect or the level left; conditions: mouse; procedure, shortened: as §2
# Mus musculus [9] = experiment: Toxicity in C57BL/6 mouse assessed as interphase microtubule de-stabilizing activity by measuring leakage of rhodamine through the gut at 1 mg/kg, iv co-administered with rhodamine B by fluorimetry; assay type: organism-based; set-up: dose 1 mg/kg, route intravenous; conditions: in vivo; procedure, shortened: as §2
# [10] = Induction of apoptosis in mouse W1308 cells assessed as pre-apoptotic cells level at 200 nM after 48 hrs by 3,3'-dihexyloxacarbocyanine iodide and propidium iodide staining based flow cytometry (reference value: 17%); assay type: functional
# [11] = Growth inhibition of mouse W1308 cells at 100 uM after 72 hrs by MTT assay; assay type: functional; conditions: W1308, 72 h, read-out: GI
# Jurkat [12] = experiment: Growth inhibition of human Jurkat cells at 100 uM after 72 hrs by MTT assay; assay type: functional; conditions: read-out: GI
# [13] = Induction of apoptosis in mouse W1308 cells assessed as apoptotic cells level at 200 nM after 48 hrs by 3,3'-dihexyloxacarbocyanine iodide and propidium iodide staining based flow cytometry (reference value: 11%); assay type: functional
# HEK293 [14] = experiment: Growth inhibition of HEK293 cells at 100 uM after 72 hrs by MTT assay; assay type: functional; conditions: Homo sapiens, HEK293, 72 h; read-out: GI
# ASPC1 [15] = experiment: Growth inhibition of human AsPC1 cells at 100 uM after 72 hrs by MTT assay; assay type: functional; conditions: ASPC1, 72 h, read-out: GI
Compound,IC50 (ASPC1 [1]),IC50 (Jurkat [2]),IC50 [3],IC50 (HEK293 [4]),Activity (Mus musculus [5]),ligand/tubulin molar ratio [6],Activity (Mus musculus [7]),Activity [8],Activity (Mus musculus [9]),Activity [10],inhibition of growth at 100 µM [11],IC50 [6],inhibition of growth at 100 µM (Jurkat [12]),Activity [13],inhibition of growth at 100 µM (HEK293 [14]),inhibition of growth at 100 µM (ASPC1 [15])
COc1cc2c(c(OC)c1OC)-c1cc3cc(-c4ccccc4)oc3cc1[C@@H](NC(C)=O)CC2,20000 nM,4000 nM,8000 nM,4000 nM,,,,,,,,,,,,
COc1ccc(/C=C\c2cc(OC)c(OC)c(OC)c2)cc1O [COMBRETASTATIN A4],,,,,Toxic,0.09,Toxic,40%,Toxic,,,,,,,
COc1cc2c(c(OC)c1OC)-c1cc3cc(C(C)O)oc3cc1[C@@H](NC(C)=O)CC2 (some centres not stated),< 200 nM,< 200 nM,< 200 nM,< 200 nM,,,,,,29%,60%,0.3 molar ratio,60%,20%,60%,60%
CCN(CC)Cc1cc2cc3c(cc2o1)[C@@H](NC(C)=O)CCc1cc(OC)c(OC)c(OC)c1-3,20000 nM,> 100000 nM,> 100000 nM,> 100000 nM,,,,,,,,,,,,
COc1cc2c(c(OC)c1OC)-c1ccc3c(ccn3C)c1C(=O)CC2,< 20 nM,< 20 nM,< 20 nM,< 20 nM,,,,,,20%,,,,29%,,
COc1cc2c(c(OC)c1OC)-c1cc3ccn(C)c3cc1C(=O)CC2,800 nM,< 100 nM,< 200 nM,< 200 nM,,,,,,,,,,,,
COc1cc2c(c(OC)c1OC)-c1cc3cc(CCO)oc3cc1[C@@H](NC(C)=O)CC2,2000 nM,1000 nM,1000 nM,1000 nM,,,,,,,50%,,50%,,50%,50%
